Laboratory results reported in ChEMBL document CHEMBL1145764, “Nonbenzamidine isoxazoline derivatives as factor Xa inhibitors” (Bioorg Med Chem Lett, 2003).

Assays:
Serine protease 1 = Serine protease 1 (Homo sapiens, UniProt P07477); experiment: Inhibitory activity against trypsin using human purified enzyme
How it was run: (§1)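 Human purified enzyme in 0.1 M sodium phosphate buffer with 0.2 M NaCl and 0.5% polyethylene glycol 6000, pH 7.0. Inhibitor tested at eight half-log concentrations from 10 down to 0.00316. Plates read at 405 nm for 30 min. Rates compared with no-inhibitor controls to give % activity, converted to Ki using substrate concentration and Km. Duplicate runs with common internal standards.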

Coagulation factor X [1] = molecular target: Coagulation factor X (Homo sapiens, UniProt P00742); experiment: Inhibitory activity against factor Xa using human purified enzyme.; how it was run: as §1
Prothrombin = Prothrombin (Homo sapiens, UniProt P00734); experiment: Inhibitory activity against thrombin using human purified enzyme; how it was run: as §1
Coagulation factor X [2] = molecular target: T1, Coagulation factor X (Oryctolagus cuniculus, UniProt O19045); experiment: Inhibitory activity against Rabbit factor Xa was determined
T1 sequence (O19045 whole entry): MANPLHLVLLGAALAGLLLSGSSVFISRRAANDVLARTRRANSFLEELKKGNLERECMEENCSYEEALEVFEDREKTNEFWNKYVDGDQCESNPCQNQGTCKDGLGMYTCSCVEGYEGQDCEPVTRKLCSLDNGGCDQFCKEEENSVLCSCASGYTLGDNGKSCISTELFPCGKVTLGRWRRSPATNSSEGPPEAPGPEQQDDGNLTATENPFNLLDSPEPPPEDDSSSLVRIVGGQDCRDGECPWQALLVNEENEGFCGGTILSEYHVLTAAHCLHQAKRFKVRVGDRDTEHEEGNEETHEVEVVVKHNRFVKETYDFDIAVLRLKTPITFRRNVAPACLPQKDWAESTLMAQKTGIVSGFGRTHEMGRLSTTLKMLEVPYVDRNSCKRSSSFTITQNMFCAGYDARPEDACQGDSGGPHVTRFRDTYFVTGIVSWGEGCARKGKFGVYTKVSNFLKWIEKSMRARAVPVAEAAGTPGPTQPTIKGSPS

[3] = Pharmacokinetic profile in terms of half life was determined at a dose of 5 mg/kg administered intravenously in dog; type: ADME, organism-based, Canis lupus familiaris; set-up: dose 5 mg/kg, route intravenous; conditions: in vivo, iv
Oryctolagus cuniculus [4] = species: Oryctolagus cuniculus; experiment: (§2) Inhibitory concentration required for antithrombotic efficacy in rabbit arterio-venous shunt model; type: functional
[5] = Pharmacokinetic profile in terms of clearance was determined at a dose of 5 mg/kg administered intravenously in dog; type: ADME, organism-based, Canis lupus familiaris; set-up: dose 5 mg/kg, route intravenous; conditions: in vivo, iv
[6] = Pharmacokinetic profile in terms of half life was determined at a dose of 0.5 mg/kg administered intravenously in dog; type: ADME, organism-based, Canis lupus familiaris; set-up: dose 0.5 mg/kg, route intravenous; conditions: in vivo, iv
Oryctolagus cuniculus [7] = species: Oryctolagus cuniculus; experiment: as §2; type: functional, organism-based
[8] = Pharmacokinetic profile in terms of clearance was determined at a dose of 0.5 mg/kg administered intravenously in dog; type: ADME, organism-based, Canis lupus familiaris; set-up: dose 0.5 mg/kg, route intravenous; conditions: in vivo, iv

Chain of Coagulation factor X (Homo sapiens, UniProt P00742) (P00742 41-179 limits assumed): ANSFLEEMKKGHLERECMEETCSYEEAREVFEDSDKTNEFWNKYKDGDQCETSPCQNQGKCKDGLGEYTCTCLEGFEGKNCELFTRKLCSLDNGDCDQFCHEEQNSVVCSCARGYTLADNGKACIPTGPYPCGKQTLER
Chain of Coagulation factor X (Homo sapiens, UniProt P00742) (P00742 235-488 limits assumed): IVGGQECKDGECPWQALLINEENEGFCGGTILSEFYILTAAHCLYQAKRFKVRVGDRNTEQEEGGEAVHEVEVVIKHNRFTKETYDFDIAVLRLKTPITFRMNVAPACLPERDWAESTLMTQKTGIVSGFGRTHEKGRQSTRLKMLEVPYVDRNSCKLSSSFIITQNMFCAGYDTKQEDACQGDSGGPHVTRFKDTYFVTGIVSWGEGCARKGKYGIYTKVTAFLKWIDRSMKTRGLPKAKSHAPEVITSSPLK
Chain of Serine protease 1 (P07477 whole entry): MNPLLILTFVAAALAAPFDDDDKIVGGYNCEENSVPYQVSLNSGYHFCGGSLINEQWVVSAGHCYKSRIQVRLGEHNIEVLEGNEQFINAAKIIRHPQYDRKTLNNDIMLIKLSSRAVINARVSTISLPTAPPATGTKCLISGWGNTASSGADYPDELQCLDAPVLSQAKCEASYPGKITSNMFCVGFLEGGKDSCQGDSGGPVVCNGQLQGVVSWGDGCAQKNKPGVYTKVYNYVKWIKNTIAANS

| Structure (SMILES) | Ki (Serine protease 1) | Ki (Coagulation factor X [1]) | Ki (Prothrombin) | also measured |
| --- | --- | --- | --- | --- |
| COc1ccc(C2=NOC(CNS(C)(=O)=O)(C(=O)Nc3ccc(-c4ccccc4S(N)(=O)=O)cn3)C2)cc1 (centres undefined) | > 4.2 µM | 0.01 µM | > 6.3 µM | – |
| N=C(N)c1cccc(C2=NOC(Cn3cnnn3)(C(=O)Nc3ccc(-c4ccccc4S(N)(=O)=O)cn3)C2)c1 (centres undefined) | – | – | – | Ki (Coagulation factor X [2]): 0.00011 µM; half-life [3]: 1.1 h; ID50 (Oryctolagus cuniculus [4]): 0.032 µM/h/kg; clearance [5]: 22 mL/min/kg |
| CC1(C(=O)Nc2ccc(-c3ccccc3S(N)(=O)=O)cc2)CC(c2ccc(Cl)c(N)c2)=NO1 (centres undefined) | – | 0.13 µM | – | – |
| CS(=O)(=O)NCC1(C(=O)Nc2ccc(-c3ccccc3S(N)(=O)=O)cn2)CC(c2ccc3onc(N)c3c2)=NO1 (centres undefined) | > 5.2 µM | 0.0046 µM | 5.2 µM | – |
| Nc1cc(C2=NOC(CNS(=O)(=O)Cc3ccccc3)(C(=O)Nc3ccc(-c4ccccc4S(N)(=O)=O)cn3)C2)ccc1Cl (racemic) | > 4.2 µM | 0.0022 µM | 6.2 µM | – |
| Nc1cc(C2=NOC(CNS(=O)(=O)c3ccsc3)(C(=O)Nc3ccc(-c4ccccc4S(N)(=O)=O)cn3)C2)ccc1Cl (racemic) | > 8 µM | 0.0012 µM | > 21 µM | – |
| CS(=O)(=O)NCC1(C(=O)Nc2ccc(-c3ccccc3S(N)(=O)=O)cn2)CC(c2ccc(Cl)c(N)c2)=NO1 (racemic) | > 8 µM | 0.0019 µM | 1.3 µM | – |
| Nc1cc(C2=NOC(CNS(N)(=O)=O)(C(=O)Nc3ccc(-c4ccccc4S(N)(=O)=O)cn3)C2)ccc1Cl (racemic) | > 8 µM | 0.0055 µM | 5.9 µM | – |
| Nc1cc(C2=NOC(CNC=O)(C(=O)Nc3ccc(-c4ccccc4S(N)(=O)=O)cn3)C2)ccc1Cl (racemic) | > 8 µM | 0.015 µM | 14 µM | – |
| CCNC(=O)NCC1(C(=O)Nc2ccc(-c3ccccc3S(N)(=O)=O)cn2)CC(c2ccc(Cl)c(N)c2)=NO1 (racemic) | > 4.2 µM | 0.069 µM | > 6.3 µM | – |
| Nc1cc(C2=NOC(Cn3cccn3)(C(=O)Nc3ccc(-c4ccccc4S(N)(=O)=O)cn3)C2)ccc1Cl (single isomer, unassigned; (+)) | > 1.6 µM | 1.1 µM | > 21 µM | – |
| NC(=O)NCC1(C(=O)Nc2ccc(-c3ccccc3S(N)(=O)=O)cn2)CC(c2ccc(Cl)c(N)c2)=NO1 (single isomer, unassigned; (+)) | > 6 µM | 0.069 µM | > 21 µM | – |
| Nc1cc(C2=NOC(Cn3cnnn3)(C(=O)Nc3ccc(-c4ccccc4S(N)(=O)=O)cn3)C2)ccc1Cl (single isomer, unassigned; (+)) | > 1.6 µM | 0.32 µM | > 21 µM | – |
| CS(=O)(=O)NCC1(C(=O)Nc2ccc(-c3ccccc3S(N)(=O)=O)cn2)CC(c2ccc(Cl)c(N)c2)=NO1 (single isomer, unassigned; (+)) | > 4.2 µM | 0.24 µM | > 21 µM | – |
| Nc1cc(C2=NOC(Cn3cccn3)(C(=O)Nc3ccc(-c4ccccc4S(N)(=O)=O)cn3)C2)ccc1Cl (single isomer, unassigned; (-)) | > 1.6 µM | 0.015 µM | > 21 µM | – |
| Nc1cc(C2=NOC(Cn3cnnn3)(C(=O)Nc3ccc(-c4ccccc4S(N)(=O)=O)cn3)C2)ccc1Cl (stereo in doubt; 20 (-)) | > 1.6 µM | 0.0071 µM | 19 µM | – |

Continued by falling Ki (Coagulation factor X [1]), values first:

| Ki (Serine protease 1) | Ki (Coagulation factor X [1]) | Ki (Prothrombin) | Structure (SMILES) | also measured |
| --- | --- | --- | --- | --- |
| > 4.2 µM | 0.034 µM | > 21 µM | Nc1cc(C2=NOC(Cn3cncn3)(C(=O)Nc3ccc(-c4ccccc4S(N)(=O)=O)cn3)C2)ccc1Cl (racemic) | – |
| > 1.6 µM | 0.014 µM | > 21 µM | Nc1cc(C2=NOC(Cn3cccn3)(C(=O)Nc3ccc(-c4ccccc4S(N)(=O)=O)cn3)C2)ccc1Cl (racemic) | – |
| > 1.6 µM | 0.011 µM | > 21 µM | CC(=O)NCC1(C(=O)Nc2ccc(-c3ccccc3S(N)(=O)=O)cn2)CC(c2ccc(Cl)c(N)c2)=NO1 (racemic) | – |
| > 1.6 µM | 0.01 µM | > 21 µM | Nc1cc(C2=NOC(Cn3cnnn3)(C(=O)Nc3ccc(-c4ccccc4S(N)(=O)=O)cn3)C2)ccc1Cl (racemic) | – |
| – | 0.0072 µM | – | CC1(C(=O)Nc2ccc(-c3ccccc3S(N)(=O)=O)cc2)CC(c2cccc(C(=N)N)c2)=NO1 (centres undefined) | – |
| > 8 µM | 0.0037 µM | 18 µM | CCCS(=O)(=O)NCC1(C(=O)Nc2ccc(-c3ccccc3S(N)(=O)=O)cn2)CC(c2ccc(Cl)c(N)c2)=NO1 (racemic) | – |
| > 8 µM | 0.0033 µM | 6.6 µM | Nc1cc(C2=NOC(CNS(=O)(=O)CC(F)(F)F)(C(=O)Nc3ccc(-c4ccccc4S(N)(=O)=O)cn3)C2)ccc1Cl (racemic) | – |
| > 8 µM | 0.003 µM | 17 µM | Nc1cc(C2=NOC(CNS(=O)(=O)c3cccnc3)(C(=O)Nc3ccc(-c4ccccc4S(N)(=O)=O)cn3)C2)ccc1Cl (racemic) | – |
| > 1.6 µM | 0.0025 µM | 9.3 µM | NC(=O)NCC1(C(=O)Nc2ccc(-c3ccccc3S(N)(=O)=O)cn2)CC(c2ccc(Cl)c(N)c2)=NO1 (racemic) | – |
| > 1.6 µM | 0.0025 µM | 0.8 µM | NC(=O)NCC1(C(=O)Nc2ccc(-c3ccccc3S(N)(=O)=O)cn2)CC(c2ccc(Cl)c(N)c2)=NO1 (single isomer, unassigned; (-)) | half-life [6]: 2.32 h; Ki (Coagulation factor X [2]): 0.0047 µM; ID50 (Oryctolagus cuniculus [7]): 5.5 µmol/kg/h; clearance [8]: 7.17 mL/min/kg |
| > 8 µM | 0.0017 µM | > 21 µM | Nc1cc(C2=NOC(CNS(=O)(=O)c3ccccc3)(C(=O)Nc3ccc(-c4ccccc4S(N)(=O)=O)cn3)C2)ccc1Cl (racemic) | – |
| > 8 µM | 0.0015 µM | 0.8 µM | CS(=O)(=O)NCC1(C(=O)Nc2ccc(-c3ccccc3S(N)(=O)=O)cn2)CC(c2ccc(Cl)c(N)c2)=NO1 (stereo in doubt) | half-life [6]: 7.25 h; Ki (Coagulation factor X [2]): 0.0023 µM; ID50 (Oryctolagus cuniculus [4]): 8 µM/h/kg; clearance [8]: 8.83 mL/min/kg |
